From article PMC9796011 (Journal of Gastroenterology and Hepatology, 2022)

Assays:
[1] = Plasma concentration of adrenomedullin; format: in vivo; settings: human, intravenous
Method in brief: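 Blood was drawn before and at 4, 8 and 10 h after the start of the 8-h infusion (10 or 15 ng/kg/min) on days 1 and 7, and at 4 and 8 weeks. Test compound was measured by automated ELISA. Cmax and Tmax were read directly from the data; AUC was computed over 0–10 h. Values are mean ± SD.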

[2] = tested on: patients with biologic‐resistant CD; experiment: Safety evaluation: adverse events, vital signs; format: in vivo, human
Method in brief: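 All 24 patients, hospitalized for the 7-day infusion of placebo or 10 or 15 ng/kg/min test compound (8 h/day), were assessed for AEs and SAEs throughout the study. Vital signs, blood and urine tests and 12-lead ECG were taken at set times after dosing, with screening within 2 weeks before therapy. Patients with systolic BP <90 mmHg or pulse <45 bpm were excluded.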

[3] = tested on: patients with biologic‐resistant CD; experiment: CRP, fecal calprotectin and FIT; format: in vivo, human; settings: CRP at 2, 4, 8 weeks; fecal calprotectin and FIT at 1 week; data not shown
Method in brief: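 Adults with biologic-resistant CD at 16 Japanese centres were randomized 1:1:1 to placebo or 10 or 15 ng/kg/min of test compound, infused 8 h/day for 7 days from the day of biologic dosing. CRP was measured at 2, 4 and 8 weeks. Stool was collected before dosing and on day 8 for fecal calprotectin (fluorescence enzyme immunoassay) and FIT by a commercial lab. Groups were compared by t-test and ANOVA with Fisher's test.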

[4] = Trough level of infliximab; format: in vivo, human; settings: CD patients; 4 and 8 weeks vs day 1
Method in brief: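 Serum was collected immediately before each biologic dose. Infliximab trough levels were measured by ELISA at a contract lab in patients given placebo or 10 or 15 ng/kg/min test compound, infused 8 h/day for 7 days starting on the day of biologic dosing; changes were assessed at 8 weeks.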

[5] = tested on: patients with biologic‐resistant CD; experiment: Phase 2a trial: Crohn's disease activity index; format: in vivo, human; settings: 10 + 15 ng/kg/min groups pooled, mean ± SD
Method in brief: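 Patients (n = 24) were randomized 1:1:1 in blocks of three to placebo or 10 or 15 ng/kg/min test compound, infused 8 h/day for 7 days alongside ongoing biologic. Doctors scored CDAI by questionnaire at baseline and at 4, 6, 8, 16 and 24 weeks. Response was a drop of ≥50 points; remission was CDAI ≤150. Changes are mean ± SD, compared by t-test/ANOVA and, over 0–24 weeks, by a mixed-effects model.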

Crohn's disease = settings: cited from earlier work

With CC[C@H](C)[C@H](NC(=O)[C@H](CCC(N)=O)NC(=O)[C@H](Cc1c[nH]cn1)NC(=O)[C@H](C)NC(=O)[C@H](CC(C)C)NC(=O)[C@H](CCCCN)NC(=O)[C@H](CCC(N)=O)NC(=O)[C@@H](NC(=O)[C@@H](NC(=O)[C@@H]1CSSC[C@H](NC(=O)CNC(=O)[C@H](Cc2ccccc2)NC(=O)[C@H](CO)NC(=O)[C@H](CCCNC(=N)N)NC(=O)[C@H](CC(C)C)NC(=O)CNC(=O)[C@H](CCC(N)=O)NC(=O)[C@H](Cc2ccccc2)NC(=O)[C@H](CC(N)=O)NC(=O)[C@H](CC(N)=O)NC(=O)[C@H](CCSC)NC(=O)[C@H](CO)NC(=O)[C@H](CCC(N)=O)NC(=O)[C@H](CCCNC(=N)N)NC(=O)[C@@H](N)Cc2ccc(O)cc2)C(=O)N[C@@H](CCCNC(=N)N)C(=O)N[C@@H](Cc2ccccc2)C(=O)NCC(=O)N[C@@H]([C@@H](C)O)C(=O)N1)[C@@H](C)O)C(C)C)C(=O)N[C@@H](Cc1ccc(O)cc1)C(=O)N[C@@H](CCC(N)=O)C(=O)N[C@@H](Cc1ccccc1)C(=O)N[C@H](C(=O)N[C@@H](CC(=O)O)C(=O)N[C@@H](CCCCN)C(=O)N[C@@H](CC(=O)O)C(=O)N[C@@H](CCCCN)C(=O)N[C@@H](CC(=O)O)C(=O)N[C@@H](CC(N)=O)C(=O)N[C@H](C(=O)N[C@@H](C)C(=O)N1CCC[C@H]1C(=O)N[C@@H](CCCNC(=N)N)C(=O)N[C@@H](CO)C(=O)N[C@@H](CCCCN)C(=O)N[C@H](C(=O)N[C@@H](CO)C(=O)N1CCC[C@H]1C(=O)N[C@@H](CCC(N)=O)C(=O)NCC(=O)N[C@@H](Cc1ccc(O)cc1)C(N)=O)[C@@H](C)CC)C(C)C)[C@@H](C)O [Adrenomedullin] the AUC(0-t) ([1]; 10 ng/kg/min) was 0.247 ± 0.06 ng·h/mL, the AUC(0-t) ([1]; 15 ng/kg/min) was 0.441 ± 0.245 ng·h/mL and the Cmax ([1]; 15 ng/kg/min) was 0.0653 ± 0.043 ng/mL. For the same compound, the “Any adverse events, patients (%)” value ([2]; 10 ng/kg/min, 8 patients) was 7 (88%), the Deaths ([2]; 10 ng/kg/min, 8 patients) was 0 and the “Decrease in body weight, patients (%)” value ([2]; 10 ng/kg/min, 8 patients) was 0. The “Dehydration, patients (%)” value ([2]; 10 ng/kg/min, 8 patients) was 0, the “Dizziness, patients (%)” value ([2]; 10 ng/kg/min, 8 patients) was 1 (13%) and the “Fever up, patients (%)” value ([2]; 10 ng/kg/min, 8 patients) was 0. For the same compound, the “Flushing, patients (%)” value ([2]; 10 ng/kg/min, 8 patients) was 1 (13%), the “Head discomfort, patients (%)” value ([2]; 10 ng/kg/min, 8 patients) was 0 and the “Headache, patients (%)” value ([2]; 10 ng/kg/min, 8 patients) was 3 (38%). For the same compound, the “Increase in transaminase level, patients (%)” value ([2]; 10 ng/kg/min, 8 patients) was 0, the “Lumbago, patients (%)” value ([2]; 10 ng/kg/min, 8 patients) was 0 and the “Moderate to severe adverse events, patients (%)” value ([2]; 10 ng/kg/min, 8 patients) was 1 (13%). The “Nasopharyngitis, patients (%)” value ([2]; 10 ng/kg/min, 8 patients) was 1 (13%), the “Palpitation, patients (%)” value ([2]; 10 ng/kg/min, 8 patients) was 1 (13%) and the “Rash, patients (%)” value ([2]; 10 ng/kg/min, 8 patients) was 1 (13%). The “Right bundle branch block, patients (%)” value ([2]; 10 ng/kg/min, 8 patients) was 0, the “Serious adverse events, patients (%)” value ([2]; 10 ng/kg/min, 8 patients) was 0 and the “Vomiting, patients (%)” value ([2]; 10 ng/kg/min, 8 patients) was 0. The “Any adverse events, patients (%)” value ([2]; 15 ng/kg/min, 8 patients) was 8 (100%), the Deaths ([2]; 15 ng/kg/min, 8 patients) was 0 and the “Decrease in body weight, patients (%)” value ([2]; 15 ng/kg/min, 8 patients) was 0. For the same compound, the “Dehydration, patients (%)” value ([2]; 15 ng/kg/min, 8 patients) was 1 (13%), the “Dizziness, patients (%)” value ([2]; 15 ng/kg/min, 8 patients) was 0 and the “Fever up, patients (%)” value ([2]; 15 ng/kg/min, 8 patients) was 3 (38%). For the same compound, the “Flushing, patients (%)” value ([2]; 15 ng/kg/min, 8 patients) was 1 (13%), the “Head discomfort, patients (%)” value ([2]; 15 ng/kg/min, 8 patients) was 1 (13%) and the “Headache, patients (%)” value ([2]; 15 ng/kg/min, 8 patients) was 7 (88%). For the same compound, the “Increase in transaminase level, patients (%)” value ([2]; 15 ng/kg/min, 8 patients) was 1 (13%), the “Lumbago, patients (%)” value ([2]; 15 ng/kg/min, 8 patients) was 0 and the “Moderate to severe adverse events, patients (%)” value ([2]; 15 ng/kg/min, 8 patients) was 3 (38%). The “Nasopharyngitis, patients (%)” value ([2]; 15 ng/kg/min, 8 patients) was 2 (25%), the “Palpitation, patients (%)” value ([2]; 15 ng/kg/min, 8 patients) was 2 (25%) and the “Rash, patients (%)” value ([2]; 15 ng/kg/min, 8 patients) was 1 (13%). The “Right bundle branch block, patients (%)” value ([2]; 15 ng/kg/min, 8 patients) was 1 (13%), the “Vomiting, patients (%)” value ([2]; 15 ng/kg/min, 8 patients) was 1 (13%) and the “Changes in blood pressure and pulse rate” value ([2]; all groups, throughout the drug administration period, data not shown) was “did not observe any statistically significant changes”. The “Changes in CRP levels, fecal calprotectin and FIT versus placebo” value [3] was “no differences”, the “Trough levels of biologics (infliximab, adalimumab) after AM administration” value [4] was “did not change” and the “Changes in CDAI” value ([5]; 4 weeks, n = 16) was −71 ± 83. For the same compound, the “Changes in CDAI” value ([5]; 6 weeks, n = 14) was −72 ± 67, the “Changes in CDAI (primary endpoint)” value ([5]; 8 weeks, n = 15) was −81 ± 73 and the “Changes in CDAI” value ([5]; 16 weeks, n = 10) was −61 ± 51. For the same compound, the “Changes in CDAI” value ([5]; 24 weeks, n = 9) was −81 ± 46.
In the case of Infliximab, the “Annual risk of loss of infliximab response” value (Crohn's disease) is listed as 13 % per patient‐year.
